Measured values from ChEMBL document CHEMBL1156370, “Leishmanicidal, antiplasmodial, and cytotoxic activity of novel diterpenoid 1,2-quinones from Perovskia abrotanoides: new source of tanshinones” (J Nat Prod, 2001).
pIC50: −log10 of the molar value.

How the values were obtained:
[1] = Cytotoxicity against multidrug-resistant human KBV1 cells after 48 hrs by MTS/PMS assay; assay type: functional, cell-based; conditions: KB-V1, 48 h
Outline: (§1)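 Mycoplasma-free KB-3-1 and vinblastine-selected KB-V1 (passages 5-15, no vinblastine pressure) in DMEM/10% FBS, 37 °C, 5% CO2. Seeded 4 × 10^3 (KB-3-1) or 7 × 10^3 (KB-V1) cells/well, 24 h preincubation, then 48 h with compounds (DMSO ≤0.25%). MTS/PMS read at 492 nm after ~50 min; six repeats per concentration, IC50 from ≥3 independent determinations on different passages.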

[2] = tested on: Leishmania major; assay: Antileishmanial activity against Leishmania major promastigotes assessed as inhibition of [3H]thymidine uptake after 2 hrs by liquid scintillation counting; assay type: functional, organism-based
Outline: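 WHO reference vaccine strain promastigotes kept at 26 °C in RPMI 1640 with 25 mM HEPES, 4 mM L-glutamine, gentamicin, 10% heat-inactivated FCS. Compounds from DMSO stock diluted in medium, incubated with 1 × 10^7 promastigotes/mL for 2 h; [3H]thymidine then added, 18 h further incubation, harvest, scintillation counting of incorporated label.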

[3] = tested on: PBMC; assay: Inhibition of phytohemagglutininin A-stimulated human PBMC proliferation assessed as decrease in [14C]thymidine incorporation; assay type: functional, cell-based
[4] = Cytotoxicity against drug-sensitive human KB-3-1 cells after 48 hrs by MTS/PMS assay; assay type: functional, cell-based; conditions: KB 3-1, 48 h; outline: as §1
[5] = tested on: Plasmodium falciparum; assay: Antimalarial activity after 24 hrs against chloroquine-sensitive Plasmodium falciparum 3D7 by [3H]phenylalanine uptake
[6] = Resistance index, ratio of IC50 for multidrug-resistant human KBV1 cells to IC50 for drug-sensitive human KB-3-1 cells; assay type: functional

SMILES	pIC50 [1]	pIC50 [2]	pIC50 [3]	pIC50 [4]	pIC50 [5]	Ratio IC50 [6]
C[C@H]1COC2=C1C(=O)C(=O)c1c2ccc2c1[C@H](O)CCC2(C)C	5.25	4.33	4.80	5.30	4.57	
CC(C)C1=Cc2ccc3c(c2C(=O)C1=O)C(=O)CCC3(C)C	4.32	4.75	4.35	4.33	4.89	
C[C@H]1COC2=C1C(=O)C(=O)c1c2ccc2c1C(=O)CCC2(C)C		4.59	4.91		4.75	
C[C@@H]1[C@H](O)[C@@H](C)/C=C/C=C/C=C/C=C/C=C/C=C/C=C/[C@H](O[C@@H]2O[C@H](C)[C@@H](O)[C@H](N)[C@@H]2O)C[C@@H]2O[C@](O)(C[C@@H](O)C[C@@H](O)[C@H](O)CC[C@@H](O)C[C@@H](O)CC(=O)O[C@H]1C)C[C@H](O)[C@H]2C(=O)O [AMPHOTERICIN B]		6.80				
C[C@H]1COC2=C1C(=O)C(=O)c1c2ccc2c1CCCC2(C)C [CRYPTOTANSHINONE]	5.12	4.74	4.43	5.16	4.90	
COC(=O)c1ccccc1-c1c2ccc(=N)cc-2oc2cc(N)ccc12.Cl [RHODAMINE123]	< 3.30			5.80		500
CC[C@]1(O)C[C@@H]2CN(CCc3c([nH]c4ccccc34)[C@@](C(=O)OC)(c3cc4c(cc3OC)N(C)[C@H]3[C@@](O)(C(=O)OC)[C@H](OC(C)=O)[C@]5(CC)C=CCN6CC[C@]43[C@@H]65)C2)C1 [VINBLASTINE]						210
